From ChEMBL document CHEMBL1133594, “Structure-function studies on the new growth hormone-releasing peptide, ghrelin: minimal sequence of ghrelin necessary for activation of growth hormone secretagogue receptor 1a” (J Med Chem, 2000)
Residues, ends and D or L forms follow the SMILES beside them. *: point of attachment. Octanoyl = CCCCCCCC(=O)*

Key:
[1] = biological target: Growth hormone secretagogue receptor type 1 (Homo sapiens, UniProt Q92847); experiment: Binding affinity to cloned human growth hormone secretagogue receptor type 1 in a competitive binding assay with [35S]MK-0677 as a radiolabeled ligand
Chain of Growth hormone secretagogue receptor type 1 (Q92847 whole entry): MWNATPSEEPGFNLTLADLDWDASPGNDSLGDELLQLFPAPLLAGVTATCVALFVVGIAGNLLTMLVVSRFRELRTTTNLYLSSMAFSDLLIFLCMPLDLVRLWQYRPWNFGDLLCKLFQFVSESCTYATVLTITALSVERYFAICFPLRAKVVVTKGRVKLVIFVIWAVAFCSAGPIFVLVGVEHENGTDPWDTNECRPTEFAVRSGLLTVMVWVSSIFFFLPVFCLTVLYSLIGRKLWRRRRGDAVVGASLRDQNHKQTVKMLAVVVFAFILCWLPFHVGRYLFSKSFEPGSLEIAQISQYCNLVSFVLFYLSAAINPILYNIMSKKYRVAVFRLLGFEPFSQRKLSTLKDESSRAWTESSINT
Procedure, shortened: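 Competition filter binding on crude membranes from HEK293-aequorin stable cells expressing hGHSR1a, 4 µg membrane protein/well. Bound membranes were filtered on 0.5% polyethylenimine-prewet GF/C filters, washed 8 times and counted by scintillation.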

HEK293 [2] = experiment: Effective dose measuring intracellular calcium elevation in HEK293 cells; format: functional, cell-based; details: Homo sapiens
Procedure, shortened: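 Apo-aequorin was charged 1 h with 10 µM coelenterazine and 300 µM reduced glutathione in ECB buffer, pH 7.4. 5 × 10^4 cells were injected onto peptide and light integrated over 30 s, then Triton X-100 lysis (0.1% final) read over 10 s. Fractional response = challenge/total luminescence.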

HEK293 [3] = experiment: Percent activation at 10 uM relative to ghrelin to measure intracellular calcium elevation in HEK293 cells; format: functional, Homo sapiens

Structure (SMILES)	IC50 [1]	EC50 (HEK293 [2])	Activation (HEK293 [3])
CCCCCCCC(=O)OC[C@H](NC(=O)[C@H](CO)NC(=O)CN)C(=O)N[C@@H](Cc1ccccc1)C(=O)N[C@@H](CC(C)C)C(=O)N[C@@H](CO)C(=O)N1CCC[C@H]1C(=O)N[C@@H](CCC(=O)O)C(=O)N[C@@H](Cc1c[nH]cn1)C(=O)N[C@@H](CCC(N)=O)C(=O)N[C@@H](CCCN=C(N)N)C(=O)N[C@H](C(=O)N[C@@H](CCC(N)=O)C(=O)N[C@@H](CCC(N)=O)C(=O)O)C(C)C [listing 1 of 2 here]	9.6 nM	17 nM	
CCCCCCCC(=O)OC[C@H](NC(=O)[C@H](CO)NC(=O)CN)C(=O)N[C@@H](Cc1ccccc1)C(=O)N[C@@H](CC(C)C)C(=O)N[C@@H](CO)C(=O)N1CCC[C@H]1C(=O)N[C@@H](CCC(=O)O)C(=O)N[C@@H](Cc1c[nH]cn1)C(=O)N[C@@H](CCC(N)=O)C(=O)N[C@@H](CCCN=C(N)N)C(=O)N[C@H](C(=O)N[C@@H](CCC(N)=O)C(=O)N[C@@H](CCC(N)=O)C(=O)O)C(C)C [listing 2 of 2 here]			97%
CCCCCCCC(=O)NC[C@H](NC(=O)[C@H](CO)NC(=O)CN)C(=O)N[C@@H](Cc1ccccc1)C(=O)N[C@@H](CC(C)C)C(=O)N[C@@H](CO)C(=O)N1CCC[C@H]1C(=O)N[C@@H](CCC(=O)O)C(=O)N[C@@H](Cc1c[nH]cn1)C(=O)N[C@@H](CCC(N)=O)C(=O)N[C@@H](CCCNC(=N)N)C(=O)N[C@H](C(=O)N[C@@H](CCC(N)=O)C(=O)N[C@@H](CCC(N)=O)C(=O)O)C(C)C [listing 1 of 2 here]	8 nM	38 nM	
CCCCCCCC(=O)NC[C@H](NC(=O)[C@H](CO)NC(=O)CN)C(=O)N[C@@H](Cc1ccccc1)C(=O)N[C@@H](CC(C)C)C(=O)N[C@@H](CO)C(=O)N1CCC[C@H]1C(=O)N[C@@H](CCC(=O)O)C(=O)N[C@@H](Cc1c[nH]cn1)C(=O)N[C@@H](CCC(N)=O)C(=O)N[C@@H](CCCNC(=N)N)C(=O)N[C@H](C(=O)N[C@@H](CCC(N)=O)C(=O)N[C@@H](CCC(N)=O)C(=O)O)C(C)C [listing 2 of 2 here]			102%
CCCCCCCC(=O)OC[C@H](NC(=O)[C@H](CO)NC(=O)CN)C(=O)N[C@@H](Cc1ccccc1)C(=O)N[C@@H](CC(C)C)C(=O)N[C@@H](CO)C(=O)N1CCC[C@H]1C(=O)N[C@@H](CCC(=O)O)C(=O)N[C@@H](Cc1cnc[nH]1)C(=O)N[C@@H](CCC(N)=O)C(=O)N[C@@H](CCCNC(=N)N)C(=O)N[C@H](C(=O)N[C@@H](CCC(N)=O)C(=O)N[C@@H](CCC(N)=O)C(=O)N[C@@H](CCCNC(=N)N)C(=O)N[C@@H](CCCCN)C(=O)N[C@@H](CCC(=O)O)C(=O)N[C@@H](CO)C(=O)N[C@@H](CCCCN)C(=O)N[C@@H](CCCCN)C(=O)N1CCC[C@H]1C(=O)N1CCC[C@H]1C(=O)N[C@@H](C)C(=O)N[C@@H](CCCCN)C(=O)N[C@@H](CC(C)C)C(=O)N[C@@H](CCC(N)=O)C(=O)N1CCC[C@H]1C(=O)N[C@@H](CCCNC(=N)N)C(=O)O)C(C)C			100%
CC(C)C[C@H](NC(=O)[C@H](CCCCN)NC(=O)[C@H](C)NC(=O)[C@@H]1CCCN1C(=O)[C@@H]1CCCN1C(=O)[C@H](CCCCN)NC(=O)[C@H](CCCCN)NC(=O)[C@H](CO)NC(=O)[C@H](CCC(=O)O)NC(=O)[C@H](CCCCN)NC(=O)[C@H](CCCNC(=N)N)NC(=O)[C@H](CCC(N)=O)NC(=O)[C@H](CCC(N)=O)NC(=O)[C@@H](NC(=O)[C@H](CCCNC(=N)N)NC(=O)[C@H](CCC(N)=O)NC(=O)[C@H](Cc1cnc[nH]1)NC(=O)[C@H](CCC(=O)O)NC(=O)[C@@H]1CCCN1C(=O)[C@H](CO)NC(=O)[C@H](CC(C)C)NC(=O)[C@H](Cc1ccccc1)NC(=O)[C@H](CO)NC(=O)[C@H](CO)NC(=O)CN)C(C)C)C(=O)N[C@@H](CCC(N)=O)C(=O)N1CCC[C@H]1C(=O)N[C@@H](CCCNC(=N)N)C(=O)O		> 10000 nM	41%
CCCCCCCC(=O)NC[C@H](NC(=O)[C@H](CO)NC(=O)CN)C(=O)N[C@@H](Cc1ccccc1)C(=O)N[C@@H](CC(C)C)C(=O)N[C@@H](CO)C(=O)N1CCC[C@H]1C(=O)N[C@@H](CCC(=O)O)C(=O)N[C@@H](Cc1cnc[nH]1)C(=O)N[C@@H](CCC(N)=O)C(=O)N[C@@H](CCCNC(=N)N)C(=O)N[C@H](C(=O)N[C@@H](CCC(N)=O)C(=O)N[C@@H](CCC(N)=O)C(=O)N[C@@H](CCCNC(=N)N)C(=O)N[C@@H](CCCCN)C(=O)N[C@@H](CCC(=O)O)C(=O)N[C@@H](CO)C(=O)N[C@@H](CCCCN)C(=O)N[C@@H](CCCCN)C(=O)N1CCC[C@H]1C(=O)N1CCC[C@H]1C(=O)N[C@@H](C)C(=O)N[C@@H](CCCCN)C(=O)N[C@@H](CC(C)C)C(=O)N[C@@H](CCC(N)=O)C(=O)N1CCC[C@H]1C(=O)N[C@@H](CCCNC(=N)N)C(=O)O)C(C)C	0.42 nM	31 nM	105%
CC(C)C[C@H](NC(=O)[C@H](CCCCN)NC(=O)[C@H](C)NC(=O)[C@@H]1CCCN1C(=O)[C@@H]1CCCN1C(=O)[C@H](CCCCN)NC(=O)[C@H](CCCCN)NC(=O)[C@H](CO)NC(=O)[C@H](CCC(=O)O)NC(=O)[C@H](CCCCN)NC(=O)[C@H](CCCNC(=N)N)NC(=O)[C@H](CCC(N)=O)NC(=O)[C@H](CCC(N)=O)NC(=O)[C@@H](NC(=O)[C@H](CCCNC(=N)N)NC(=O)[C@H](CCC(N)=O)NC(=O)[C@H](Cc1cnc[nH]1)NC(=O)[C@H](CCC(=O)O)NC(=O)[C@@H]1CCCN1C(=O)[C@H](CO)NC(=O)[C@H](CC(C)C)NC(=O)[C@H](Cc1ccccc1)NC(=O)[C@H](COC(=O)CC12CC3CC(CC(C3)C1)C2)NC(=O)[C@H](CO)NC(=O)CN)C(C)C)C(=O)N[C@@H](CCC(N)=O)C(=O)N1CCC[C@H]1C(=O)N[C@@H](CCCNC(=N)N)C(=O)O			95%
CCCCCCCC(=O)OC[C@H](NC(=O)[C@H](CO)NC(C)=O)C(=O)N[C@@H](Cc1ccccc1)C(=O)N[C@@H](CC(C)C)C(N)=O (Ac-SS(Octanoyl)FL-NH2)	> 2000 nM	1150 nM	30%
CCCCCCCC(=O)OC[C@H](NC(C)=O)C(=O)N[C@@H](Cc1ccccc1)C(=O)N[C@@H](CC(C)C)C(N)=O (Ac-Ser(Octanoyl)-Phe-Leu-NH2)	> 10000 nM	2500 nM	29%
CCCCCCCC(=O)OC[C@H](NC(=O)[C@H](CO)NC(C)=O)C(=O)N[C@@H](Cc1ccccc1)C(N)=O (Ac-Ser-Ser(Octanoyl)-Phe-NH2)	> 10000 nM	> 10000 nM	28%
CCCCCCCC(=O)OC[C@H](NC(=O)[C@H](CO)NC(=O)CN)C(=O)N[C@@H](Cc1ccccc1)C(N)=O (H-GSS(Octanoyl)F-NH2)		72 nM	91%
CCCCCCCC(=O)OC[C@H](NC(=O)[C@H](CO)NC(=O)CN)C(=O)N[C@@H](Cc1ccccc1)C(=O)N[C@@H](CC(C)C)C(N)=O (H-GSS(Octanoyl)FL-NH2)		11.5 nM	11.5%
CCCCCCCC(=O)OC[C@H](NC(=O)[C@H](CO)NC(=O)CN)C(=O)N[C@@H](Cc1ccccc1)C(=O)N[C@@H](CC(C)C)C(=O)N[C@@H](CO)C(=O)N1CCC[C@H]1C(=O)N[C@@H](CCC(=O)O)C(=O)N[C@@H](Cc1c[nH]cn1)C(=O)N[C@@H](CCC(N)=O)C(=O)N[C@@H](CCCNC(=N)N)C(=O)N[C@H](C(=O)N[C@@H](CCC(N)=O)C(=O)N[C@@H](CCC(N)=O)C(=O)N[C@@H](CCCNC(=N)N)C(=O)N[C@@H](CCCCN)C(=O)N[C@@H](CCC(=O)O)C(=O)N[C@@H](CO)C(N)=O)C(C)C (H-GSS(Octanoyl)FLSPEHQRVQQRKES-NH2) [listing 1 of 2 here]	0.77 nM	22 nM	
CCCCCCCC(=O)OC[C@H](NC(=O)[C@H](CO)NC(=O)CN)C(=O)N[C@@H](Cc1ccccc1)C(=O)N[C@@H](CC(C)C)C(=O)N[C@@H](CO)C(=O)N1CCC[C@H]1C(=O)N[C@@H](CCC(=O)O)C(=O)N[C@@H](Cc1c[nH]cn1)C(=O)N[C@@H](CCC(N)=O)C(=O)N[C@@H](CCCNC(=N)N)C(=O)N[C@H](C(=O)N[C@@H](CCC(N)=O)C(=O)N[C@@H](CCC(N)=O)C(=O)N[C@@H](CCCNC(=N)N)C(=O)N[C@@H](CCCCN)C(=O)N[C@@H](CCC(=O)O)C(=O)N[C@@H](CO)C(N)=O)C(C)C (H-GSS(Octanoyl)FLSPEHQRVQQRKES-NH2) [listing 2 of 2 here]			92%
CCCCCCCC(=O)OC[C@H](NC(=O)[C@H](CO)NC(=O)CN)C(=O)N[C@@H](Cc1ccccc1)C(=O)N[C@@H](CC(C)C)C(=O)N[C@@H](CO)C(=O)N1CCC[C@H]1C(=O)N[C@@H](CCC(=O)O)C(=O)N[C@@H](Cc1c[nH]cn1)C(=O)N[C@@H](CCC(N)=O)C(=O)N[C@@H](CCCN=C(N)N)C(=O)N[C@H](C(=O)N[C@@H](CCC(N)=O)C(=O)N[C@@H](CCC(N)=O)C(=O)N[C@@H](CCCN=C(N)N)C(=O)N[C@@H](CCCCN)C(=O)N[C@@H](CCC(=O)O)C(=O)N[C@@H](CO)C(=O)N[C@@H](CCCCN)C(=O)N[C@@H](CCCCN)C(=O)N1CCC[C@H]1C(=O)N1CCC[C@H]1C(=O)N[C@@H](C)C(N)=O)C(C)C (H-GSS(Octanoyl)FLSPEHQRVQQRKESKKPPA-NH2)		15 nM	100%
CCCCCCCC(=O)OC[C@H](NC(=O)[C@H](CO)NC(=O)CN)C(N)=O (H-Gly-Ser-Ser(Octanoyl)-NH2)	> 10000 nM	> 10000 nM	28%
